Screening results: PubChem, several laboratories
NPY2 pot ag = potentiates or activates human NPY-Y2 receptor; activation, % at 3.6 µM; P49146; 220,000 compounds, 0.45% hits; AID 1359; cells expressing NPY-Y2, potentiator/agonist read-out; in the data active = activation above about 27%;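 also: cells stimulated with NPY near EC25 plus isoproterenol at EC100; 0% = vehicle plus submaximal agonist and 100% = vehicle plus saturating agonist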
NPY Y2 blocker = blocks the human neuropeptide Y Y2 receptor. P49146. NPY-Y2 expressing cells, antagonist mode. inhibition, % at 2.7 µM. 140,000 compounds, 0.99% hits. AID 793; in the data active = inhibition above about 17%;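 also: 0% = vehicle with agonist challenge and 100% = reference antagonist with challenge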
RAM inhibit = yeast RAM network inhibition; 190,000 compounds, 1.8% hits; inhibition, % at 50 µM; AID 868; S. cerevisiae dse1pr::URA3 reporter, 5-FOA growth OD615, 2 d; analog-sensitive cbk1-as2 kinase mutant strain;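 active = inhibition above a set limit, 3 SD over mean compound inhibition, cut at about 8.4% in these data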;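 also: 0% = DMSO-only wells with no growth and 100% = 10 µM 1-NA-PP1 full growth; inhibition rescues growth on 5-FOA so higher OD means more RAM inhibition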
NPY-Y1 antag = NPY-Y1 (human) receptor antagonism; 200,000 compounds, 1% hits; inhibition, % at 3.6 µM; HEK293-CNG Y1 cells, membrane potential fluorescence; NPY at EC95, then isoproterenol;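 active = inhibition above the campaign mean inhibition of all tested compounds plus 3 SD, cut at about 20% in these data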;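 also: 0% = DMSO wells given NPY plus isoproterenol and 100% = isoproterenol alone without NPY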
Target sequence (P25929 whole entry, looked up): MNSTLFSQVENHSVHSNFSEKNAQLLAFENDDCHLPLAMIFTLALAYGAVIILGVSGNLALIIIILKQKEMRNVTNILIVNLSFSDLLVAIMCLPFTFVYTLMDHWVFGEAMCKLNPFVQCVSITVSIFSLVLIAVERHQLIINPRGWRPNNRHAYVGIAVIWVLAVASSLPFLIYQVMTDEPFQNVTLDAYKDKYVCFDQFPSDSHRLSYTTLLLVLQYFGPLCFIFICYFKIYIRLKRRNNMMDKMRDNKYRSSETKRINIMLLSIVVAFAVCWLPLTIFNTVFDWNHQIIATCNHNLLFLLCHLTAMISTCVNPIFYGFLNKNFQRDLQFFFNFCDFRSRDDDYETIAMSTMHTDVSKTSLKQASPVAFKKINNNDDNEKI
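material = HEK293 cells with Y1 receptor plus CNG channel | also added = NPY 25 nM then isoproterenol 1 µM plus Ro 20-1724 25 µM | schedule = dye 3 h, compound 60 min room temperature, stimulation 45 min | measured by = membrane potential fluorescence | benchmarks = high control isoproterenol alone, low control NPY with isoproterenol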
Insulin prom inh = TRM-6 insulin promoter activity inhibition; TRM-6 cells, insulin promoter-eGFP reporter, imaging; reporter expression induced with tamoxifen; inhibition, % at 2 µM; 130,000 compounds, 0.9% hits;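 active = inhibition above the mean plus 3 SD, with well images judged a real hit on visual review, cut at about 60% in these data, passing the limit was not always enough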
NPY1 pot ag = potentiators or agonists of human neuropeptide Y receptor Y1 | P25929 | NPY-Y1 expressing cells, potentiator/agonist activation | activation, % at 3.6 µM | 220,000 compounds, 0.37% hits | AID 1304; in the data active = activation above about 33%, passing the limit was not always enough;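 also: cells stimulated with NPY at EC10 then isoproterenol at EC100; 0% = low agonist plus stimulus and 100% = saturating agonist plus stimulus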
* hit, by the source's call; i = inactive; x = no result shown. Hits are enriched below; roughly 3.8% of the tested compounds scored in any of these assays.

SMILES	NPY2 pot ag	NPY Y2 blocker	RAM inhibit	NPY-Y1 antag	Insulin prom inh	NPY1 pot ag
CCOC(=O)C1=C(C)N(C)C(C)=C(C(=O)OCC)C1c1ccc(Cl)cc1	-1	9	6	13	-103	-29
Cn1cccc1/C=C(\C#N)C(N)=S	-2	x	x	x	x	30
O=C(Nc1ccc2c(c1)OCCO2)N1CCOCC1	7	x	2	-3	78*	12
O=C(Cn1cnc2ccccc2c1=O)NC1CCCc2ccccc21 (centres undefined)	19	-1	2	-2	x	-8
Cc1sc2nc(C)n(/N=C/c3ccc(O)cc3O)c(=O)c2c1C	-15	x	2	3	-22	-3
Nc1nc(Nc2cccc(F)c2)nc2ccccc12	43*	-1	0	-3	x	42*
Cc1ccccc1OCc1nc2c3c(ncn2n1)-c1ccccc1CC31CCCC1	5	3	11*	2	x	-17
NC(=O)CSc1nnc2ccc(-c3ccco3)nn12	-5	x	2	-3	68*	-10
CCCCN(CCCC)CP(=O)(c1ccccc1)c1ccccc1	-8	26*	0	28*	-14	9
COc1ccc(-n2nnc3c(=O)n(Cc4cc(C)ccc4C)cnc32)cc1	-9	3	2	9	-36	-12
O=C(N/N=C/c1ccncc1)c1ccccc1OCc1ccc(Br)cc1	-54	43*	0	32*	0	-117
COc1cccc(-c2nnn(CC(=O)O)n2)c1	-33	2	2	26*	-21	-47
CC(OC(=O)C1=COCCO1)C(=O)Nc1ccc(Oc2ccccc2)cc1 (centres undefined)	-5	-2	10*	4	-27	-16
COc1cc(OC)cc(C(=O)NC(=S)NCCc2ccccc2)c1	-25	7	10*	14	-47	-40
N#CCCN(C(=O)COC(=O)C1CCN(S(=O)(=O)c2cccs2)CC1)c1ccccc1	5	x	2	-1	x	-12
CCN(CC)S(=O)(=O)c1ccc2c(c1)N(CC(=O)NCCc1ccc(S(N)(=O)=O)cc1)C(=O)CO2	-15	x	2	-6	x	-12
Cc1ccc(O)c(-c2cc(C(F)(F)C(F)F)nc(-c3ccccc3)n2)c1	-4	1	9.6*	-8	16	-16
Cc1ccc2c(c1)N(CC(=O)NCc1ccco1)C(=O)C(C(C)C)O2 (centres undefined)	-9	x	x	x	x	4
COC(=O)CSc1snnc1-c1ccc(Cl)cc1Cl	1	4	0	0	-471	-8
CCOC(=O)CN1NC2(CCCC(C)C2)NC1=S (centres undefined)	4	4	0	6	-41	12
ClCC1CN(Cc2ccccc2Cl)CCO1 (centres undefined)	-4	x	1	-4	x	7
N=C1/C(=C/c2cccn2-c2ccc([N+](=O)[O-])cc2)C(=O)N=C2SC=CN12	5	-1	10*	6	-30	14
O=C(CN1CCCCC1)Nc1ccccc1Oc1ccccc1	-4	x	x	x	x	-7
O=[N+]([O-])c1ccc(C2CCCC/C2=N/OCc2ccccc2F)c([N+](=O)[O-])c1 (centres undefined)	-32	18*	8	21*	0	-34
Nc1ccc(-c2cc(-c3ccc(N)cc3)nc(-c3ccccc3)n2)cc1	39*	-5	7	-8	6	46*
SMILES	NPY2 pot ag	NPY Y2 blocker	RAM inhibit	NPY-Y1 antag	Insulin prom inh	NPY1 pot ag
COc1cc(/C=C/C(=O)OCC(=O)Nc2ccc(S(=O)(=O)N3CCCC3)cc2)ccc1O	2	2	6	16	x	-31
O=C(NCC1CCCO1)c1ccc(CNS(=O)(=O)c2cccc(Cl)c2)cc1 (centres undefined)	6	x	1	5	x	1
Cc1ccccc1OCC(=O)N1N=C(C(F)(F)F)CC1(O)C(C)(C)C (centres undefined)	3	2	9.2*	-3	-43	5
Cc1cc(C)c(NC(=O)c2ccccc2CCc2ccccc2)c(C)c1	-28	10	4	15	x	-24
CCOc1ccc(Cl)cc1S(=O)(=O)N1CCN(c2ccc(F)cc2)CC1	17	1	9.0*	1	-220	19
CCOC(=O)c1c(NC(=O)c2c(Br)cnn2CC)sc(C)c1C	7	2	9.1*	-3	-25	-20
CCOC(=O)c1sc(NC(=O)CSC(=S)N2CCN(C)CC2)nc1C	-3	x	x	x	x	-30
O=C(N/N=C/c1ccccc1O)C(=O)Nc1ccccn1	-6	x	2	1	x	-1
COc1ccccc1NC(=O)C1=C(C)NC(SCC(=O)c2ccc(C)cc2)=C(C#N)C1c1ccco1 (centres undefined)	-20	7	8.8*	4	16	-10
c1ccc(CNc2nc(N3CCN(Cc4ccccc4)CC3)nc3ccccc23)cc1	14	x	x	x	x	24
O=C(Nc1ccc(F)cc1)Nc1cc(OCC(F)(F)F)cc(OCC(F)(F)F)c1	54*	-3	3	-14	3	66*
CCOc1ccccc1NC(=O)C(OC(=O)c1ccc(O)cc1)c1ccccc1 (centres undefined)	8	5	5	7	-39	-6
CCN(CC)C(=O)c1sc2nc(-c3cccs3)cc(-c3ccc(Cl)cc3)c2c1N	-9	6	9.2*	3	-44	-34
Cc1ccc(N/C=C/C(=O)c2sc(-c3ccccc3)nc2C)cc1	-26	7	9.0*	13	22	-15
Clc1ccc2c(N/N=C/c3cccnc3)ccnc2c1	4	x	3	-3	93*	-9
COc1ccc(-c2csc(Nc3ccccc3)[n+]2CC(O)c2ccc([N+](=O)[O-])cc2)cc1 (centres undefined)	18	x	x	x	x	12
CC(C)c1cc(C(=O)Nc2ccc3c(c2)OCO3)no1	-2	2	-1	-4	80*	0
Cc1cc(C)n(Cc2ccc(Cl)cc2Cl)c(=O)c1S(=O)(=O)c1ccccc1	5	9	8.9*	14	0	-33
CN(c1ccccc1C(=O)Nc1ccc(S(=O)(=O)N2CCOCC2)cc1)S(=O)(=O)c1ccccc1	1	1	2	0	33	2
CCOC(=O)c1nn(-c2ccccc2C)c2nc(Nc3ccccc3)cc(=O)n12	0	4	8.4*	4	-46	-3
Cc1cccc(OCc2nc3c4c(ncn3n2)-c2ccccc2CC42CCCC2)c1	-9	1	9.2*	-1	-92	13
COc1ccc(CN(C(=O)CSc2nnc(-c3c[nH]c4ccccc34)o2)c2ccc(F)cc2)cc1OC	-9	3	9.9*	5	-54	-6
O=C1Oc2ccccc2C(=O)/C1=C\N1CCN(c2ccccc2)CC1	16	x	2	2	x	-2
CCN1C(=O)/C(=C2/C(=O)N3c4c(cc(OC(C)=O)cc42)C(C)=CC3(C)C)SC1=S	3	-4	8.7*	3	53	6
